# Bioassay records from PubChem BioAssay.
# Compounds with a hit are over-represented: about 3.1% of the library has one in this group of screens.
# GSIS activator – GLuc luminescence reporter in INS-1E cells, primary screen for activators of glucose-dependent secretion of insulin; INS-1E GLuc reporter insulin secretion, 2-3 h; activation, % at 16.6 µM; hit rate 0.61% among 370,000; AID 743287, 2014;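 active means lowest replicate activation of at least 40%, so every replicate reaches that level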;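 further: 0% = median of neutral control wells and 100% = median of IBMX positive control wells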
# Cneo AK release – Cryptococcus neoformans cell lysis inducers, primary screen, AK release luminescence, single concentration; lysis activity, % at 15 µM; AID 651654, 2012; hit rate 0.2% among 360,000; C. neoformans lysis, adenylate kinase release luminescence, 4 h; normalised: neutral wells 0, clomiphene wells 100;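 active means mean lysis activity across replicates of at least 80%, whatever share of replicates individually reach that level; inactive means mean lysis activity below 80%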
#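 read-out = cell lysis signal | test system = log-phase Cryptococcus neoformans yeast cells | input = cells at 5 × 10^6 per mL | medium = fresh YPD growth medium | signal = luminescent adenylate kinase detection reagent | timing = 4 h at 37 °C static, read 1 h later | dosing = single dose | controls = Clomiphene as positive lysis control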
# rRNA inh HTS – reduced GFP signal of wild-type E. coli, primary screen, bacterial rRNA inhibitor project, GFP/RFP fluorescence, OD600, single point. E. coli WT GFP vs humanized-ribosome RFP mutants, 24 h; stronger effect = lower value; DMSO median 0, no signal -100. GFP signal change (wild-type ribosome), % (concentration not given with the values). hit rate 1.6% among 350,000. AID 720706, 2013;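 active means significant combined selectivity score with lowered wild-type GFP, culture density cut under 30%, mutant RFP and density less affected; inactive means any of these conditions unmet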
# F508del corr – F508del CFTR correction, initial screen, CFBE line, single point; CFBE cells, YFP halide quenching; stimulated with forskolin plus potentiator P3; % fluorescence drop versus neutral controls; AID 720511, 2013; activity (quench increase), % at 7.58 µM; hit rate 0.36% among 350,000;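 active means mean added fluorescence quench of at least 8% versus neutral control, with both replicates also reaching 8%; inconclusive means only one of the mean or replicate conditions met; inactive means mean below 8% and not both replicates reaching 8%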;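 further: cells transiently co-express mutant CFTR-F508del with the halide-sensitive YFP; corrector assay measuring rescue of mutant channel to the surface after 24 h compound exposure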
# Env fusion inh – inhibitors of HIV-1 Env-driven cell-cell fusion, primary screen, HeLa-JRFL effector, CEM21 target cells, luciferase; hit rate 1.1% among 360,000; inhibition, % at 12.3 µM;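 active means mean replicate inhibition score of at least 50 and every replicate individually at or above 50; inconclusive means only one of the two criteria met; inactive means mean below 50 and not all replicates reaching 50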;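 further: 0% = plate neutral controls and 100% = maraviroc near 300 nM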
# miR122 inh – miR-122 Renilla sensor signal increase in Huh7, primary screen, miR-122 inhibitor project, cell-based, single point, plate reader | Huh7 miR-122 Renilla luciferase sensor, 48 h; neutral wells = 0, positive control = 100 | activation (reporter increase), % at 12.5 µM | hit rate 0.3% among 340,000 | AID 602342, 2012;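 active means mean replicate activation score at least 90 and every replicate individually at or above 90; inconclusive means only one of the two criteria met; inactive means neither criterion met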;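 further: higher luciferase means less miR-122 activity so hits act as miR-122 inhibitors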
# * hit, by the source's call; i = inactive; ? = inconclusive; . = no result shown; ! = not confirmed by another sample; [ ] = another dose, or the depositor's remark.
SMILES,GSIS activator,Cneo AK release,rRNA inh HTS,F508del corr,Env fusion inh,miR122 inh
O=C(Nc1ccc(F)cc1F)N1CCCC(c2nc(-c3ccc(F)cc3)no2)C1 (stereo not given),-3,.,-32,-2,23,.
CC(=O)Nc1sc2c(c1C(c1ccc(Cl)cc1)N1CCOCC1)CCCC2 (stereo not given),-47,-6,.,.,.,-6
O=C1CCCC2=C1C(c1ccc(Cl)cc1)C1C(=O)c3ccccc3C1=N2 (stereo not given),-62,2,.,.,59*,9
CN1c2ccc(-c3cccc(F)c3)cc2[C@H]2[C@H](CCN2S(=O)(=O)c2cccc(F)c2)[C@@H]1CO,-41,-2,-3,0,.,-4[16.7 µM]
COc1ccc(CCNC(=O)Cc2ccc3c(c2)OCO3)cc1OC,102*,-2,.,.,-57,0
C[C@H]1CN([C@@H](C)CO)C(=O)Cc2cc(NS(=O)(=O)c3ccc(Cl)cc3)ccc2O[C@H]1CN(C)Cc1ccccc1,-13,-1,-33,2,-19[16.7 µM],-9[16.7 µM]
O=C(O)c1cc(S(=O)(=O)N2CCCCCC2)ccc1Cl,.,-5,.,.,-65,-10
CCOC(=O)c1ccc(NC(=O)c2ccccc2[N+](=O)[O-])cc1,8,1,.,.,-8,-3
OCC[C@@H]1C[C@@H](O)[C@H](O)[C@]2(OCc3ccccc32)O1,12,-2,2,6,69*,-4
COc1ccc(CN(C)C[C@H]2Oc3ccc(NC(=O)Cn4cnnn4)cc3CC(=O)N([C@H](C)CO)C[C@@H]2C)cc1,9,-3,0,-1,.,0[16.7 µM]
CC(C)(C)N1C(=O)[C@H]2[C@@H](c3ccc(Br)cc3)N3C(=O)N(c4cccc(F)c4)C(=O)[C@@]3(Cc3ccccc3)[C@H]2C1=O,10,2,-2,-2,?,.
Cc1cc(/C=C(\C#N)C(=O)Nc2ccc(F)cc2)c(C)n1-c1ccc(N2CCOCC2)c([N+](=O)[O-])c1,-9,0,.,.,85*,-6
COc1ccc2c3c([nH]c2c1)[C@H](CO)N(C(=O)CN1CCOCC1)CC31CCN(C)CC1,27,.,2,1,.,.
Cc1ccnc(NC(=O)CCCOc2cc(=O)n(C)c3ccccc23)c1,-1,2,-3,-3,i,183*!
C[C@@H]1CN([C@@H](C)CO)C(=O)c2cc(NC(=O)C3CCCCC3)ccc2O[C@H]1CN(C)S(=O)(=O)c1cn(C)cn1,14,-1,0,-1,6[16.7 µM],2[16.7 µM]
CCOC(=O)c1cc(S(=O)(=O)Nc2cccc(OC)c2)cn1C,-19,-1,-4,0,-10,132*
NC(=O)CSc1nc(-c2ccccc2)c(-c2ccccc2)o1,73*,-2,.,.,.,-10
Cc1ccc(S(=O)(=O)N2[C@@H](c3ccc(Cl)cc3)C(C(=O)O)=CC[C@H]2c2cccc(Cl)c2)cc1,-33,9,-41,2,-1,3
CCOc1ccc(CCNC(=O)c2c(C)noc2C)cc1OCC,6,-1,11,-2,-2,-4
Cc1noc(C)c1S(=O)(=O)Nc1ccc2c(c1)C(=O)N([C@@H](C)CO)C[C@@H](C)[C@H](CN(C)Cc1ccc3c(c1)OCO3)OCCCC[C@@H](C)O2,2,4,0,0,18[16.7 µM],-1[16.7 µM]
O=C(NCc1cccnc1)c1cccc(S(=O)(=O)NCc2ccccc2)c1,46*,.,8,1,.,.
C[C@@H]1CN([C@H](C)CO)C(=O)c2cc(NC(=O)Nc3ccccc3)ccc2O[C@@H]1CN(C)S(=O)(=O)c1ccccc1,-5,0,-1,1,75*[16.7 µM],6[16.7 µM]
Cc1cc(N=Nc2c(O)c3ccccc3[nH]c2=O)ccc1N=Nc1ccc(C(=O)N(C)C)cc1,-9,1,5,-18,-20,.
c1cncc(CSc2ccc(-c3cccnc3)nn2)c1,-1,2,0,-3,-12,-2
Cc1cc(C)c(NC(=O)COC(=O)c2cc([N+](=O)[O-])ccc2N2CCOCC2)c(C)c1,.,-1,.,-1,-2,2
SMILES,GSIS activator,Cneo AK release,rRNA inh HTS,F508del corr,Env fusion inh,miR122 inh
COC(=O)c1sc(-c2ccc(Cl)cc2)cc1NC(=O)CSCC(=O)O,-14,4,-42*,-4,16,.
COc1ccc(CCN2C(=O)CN(Cc3ccccc3)CC2=O)cc1OC,.,.,.,.,3,.
CCC1=NN(C(=O)c2ccc(C)cc2)C(O)(c2ccc(Br)cc2)C1 (stereo not given),-28,-3,.,.,20,-6
COc1ccc(CN(C)C[C@H]2Oc3ccc(NC(=O)NC(C)C)cc3C(=O)N([C@@H](C)CO)C[C@H]2C)cc1,1,3,4,-1,7[16.7 µM],1[16.7 µM]
COCC(=O)Nc1ccc2c(c1)C(=O)N(C)[C@@H]1CC[C@@H](CC(=O)NC3CCCC3)O[C@@H]1CO2,12,-6,4,0,-19[16.7 µM],-60[16.7 µM]
CCOc1ccc(NS(=O)(=O)c2ccc(NC(=S)NC(=O)C(C)C)cc2)cc1,.,-2,.,.,.,115*
Cc1ccc(S(=O)(=O)Nc2ccc3c(c2)CC(=O)N([C@H](C)CO)C[C@H](C)[C@H](CN(C)S(=O)(=O)c2ccc(C)cc2)O3)cc1,-5,-2,-1,2,90*[16.7 µM],5[16.7 µM]
C[C@@H]1CN([C@H](C)CO)S(=O)(=O)c2ccc(-c3ccncc3)cc2O[C@H]1CN(C)S(C)(=O)=O,-6,0,-1,3,-110[16.7 µM],8[16.7 µM]
O=C(O)c1ccn2c(C(=O)c3ccccc3)c(-c3ccccc3)cc2c1,-6,4,-26*,1,-2,0
CCc1ccc(C2=NNC(=Nc3cccc(S(=O)(=O)N(C)C)c3)SC2)cc1,.,.,6,.,80*,.
COc1ccc(S(=O)(=O)N(C)C[C@@H]2Oc3ccc(N(C)C)cc3C(=O)N([C@@H](C)CO)C[C@H]2C)cc1,9,1,-2,2,0[16.7 µM],0[16.7 µM]
COc1ccccc1N1CCN(C(=O)c2ccc(-c3ccc(Cl)cc3)o2)CC1,-21,1,-26,9.4*,-26,-24
CC(C)NC(=O)N(C)C[C@@H]1Oc2ncc(C#CCc3ccccc3)cc2C(=O)N([C@@H](C)CO)C[C@@H]1C,-8,-2,4,1,22[16.7 µM],-5[16.7 µM]
